From ChEMBL document CHEMBL1165943, “Design and synthesis of new anticancer pyrimidines with multiple-kinase inhibitory effect” (Bioorg Med Chem, 2010)

Columns and labels:
Assay type in all cases: functional
TK-10 = experiment: Cytotoxicity against human TK10 cells assessed as cell growth at 10 uM; conditions: Homo sapiens, TK-10; read-out: Activity
Outline: (§1)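 Single-dose screen at 10 μM across the 60-cell-line panel. Cells grown in RPMI 1640 with 5% FBS and 2 mM L-glutamine, seeded at 5,000–40,000 cells/well according to doubling time, and treated 24 h later. Exposure lasted 48 h at 37 °C, 5% CO₂. Adherent cells were fixed with cold TCA, suspension cells were fixed settled, and both were stained with SRB and read at 515 nm. Growth % was recorded, with inhibition % = 100 − growth %.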

PC-3 = experiment: Cytotoxicity against human PC3 cells assessed as cell growth at 10 uM; conditions: Homo sapiens, PC-3; read-out: Activity; outline: as §1
HT-29 = experiment: Cytotoxicity against human HT-29 cells assessed as cell growth at 10 uM; conditions: Homo sapiens, HT-29; read-out: Activity
Outline: (§2)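 Single-concentration screen at 10 μM across the 60-cell-line panel (nine tissue types); growth percentage recorded per cell line, with inhibition taken as 100 minus growth percentage.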

HCT-116 = experiment: Cytotoxicity against human HCT116 cells assessed as cell growth at 10 uM; conditions: Homo sapiens, HCT-116; read-out: Activity; outline: as §2
NCI/ADR-RES = experiment: Cytotoxicity against human NCI/ADR-RES cells assessed as cell growth at 10 uM; conditions: Homo sapiens, NCI/ADR-RES; read-out: Activity; outline: as §1
M14 = experiment: Cytotoxicity against human M14 cells assessed as cell growth at 10 uM; conditions: Homo sapiens, M14; read-out: Activity; outline: as §1
MOLT-4 = experiment: Cytotoxicity against human MOLT4 cells assessed as cell growth at 10 uM; conditions: Homo sapiens, MOLT-4; read-out: Activity; outline: as §1
DU-145 = experiment: Cytotoxicity against human DU145 cells assessed as cell growth at 10 uM; conditions: Homo sapiens, DU-145; read-out: Activity; outline: as §2
HCC 2998 = experiment: Cytotoxicity against human HCC2998 cells assessed as cell growth at 10 uM; conditions: Homo sapiens, HCC 2998; read-out: Activity; outline: as §2
LOX IMVI = experiment: Cytotoxicity against human LOXIMVI cells assessed as cell growth at 10 uM; conditions: Homo sapiens, LOX IMVI; read-out: Activity; outline: as §1
SK-MEL-5 = experiment: Cytotoxicity against human SK-MEL-5 cells assessed as cell growth at 10 uM; conditions: Homo sapiens, SK-MEL-5; read-out: Activity; outline: as §1
SF-295 = experiment: Cytotoxicity against human SF295 cells assessed as cell growth at 10 uM; conditions: Homo sapiens, SF-295; read-out: Activity; outline: as §1
NCI-H322M = experiment: Cytotoxicity against human NCI-H322M cells assessed as cell growth at 10 uM; conditions: Homo sapiens, NCI-H322M; read-out: Activity; outline: as §1
SK-MEL-2 = experiment: Cytotoxicity against human SK-MEL-2 cells assessed as cell growth at 10 uM; conditions: Homo sapiens, SK-MEL-2; read-out: Activity; outline: as §1
U-251 = experiment: Cytotoxicity against human U251 cells assessed as cell growth at 10 uM; conditions: Homo sapiens, U-251; read-out: Activity; outline: as §1
SR = experiment: Cytotoxicity against human SR cells assessed as cell growth at 10 uM; conditions: Homo sapiens, SR; read-out: Activity; outline: as §1
NCI-H226 = experiment: Cytotoxicity against human NCI-H226 cells assessed as cell growth at 10 uM; conditions: Homo sapiens, NCI-H226; read-out: Activity; outline: as §1
NCI-H522 = experiment: Cytotoxicity against human NCI-H522 cells assessed as cell growth at 10 uM; conditions: Homo sapiens, NCI-H522; read-out: Activity; outline: as §1
OVCAR-4 = experiment: Cytotoxicity against human OVCAR4 cells assessed as cell growth at 10 uM; conditions: Homo sapiens, OVCAR-4; read-out: Activity; outline: as §1
786-0 = experiment: Cytotoxicity against human 786-0 cells assessed as cell growth at 10 uM; conditions: Homo sapiens, 786-0; read-out: Activity; outline: as §2
SF-268 = experiment: Cytotoxicity against human SF268 cells assessed as cell growth at 10 uM; conditions: Homo sapiens, SF-268; read-out: Activity; outline: as §1
IGROV-1 = experiment: Cytotoxicity against human IGROV1 cells assessed as cell growth at 10 uM; conditions: Homo sapiens, IGROV-1; read-out: Activity; outline: as §1
BT-549 = experiment: Cytotoxicity against human BT549 cells assessed as cell growth at 10 uM; conditions: Homo sapiens, BT-549; read-out: Activity; outline: as §2
Malme-3M = experiment: Cytotoxicity against human MALME-3M cells assessed as cell growth at 10 uM; conditions: Homo sapiens, Malme-3M; read-out: Activity; outline: as §1
OVCAR-5 = experiment: Cytotoxicity against human OVCAR5 cells assessed as cell growth at 10 uM; conditions: Homo sapiens, OVCAR-5; read-out: Activity; outline: as §1
UACC-62 = experiment: Cytotoxicity against human UACC62 cells assessed as cell growth at 10 uM; conditions: Homo sapiens, UACC-62; read-out: Activity; outline: as §1
HCT-15 = experiment: Cytotoxicity against human HCT15 cells assessed as cell growth at 10 uM; conditions: Homo sapiens, HCT-15; read-out: Activity; outline: as §2
SNB-75 = experiment: Cytotoxicity against human SNB75 cells assessed as cell growth at 10 uM; conditions: Homo sapiens, SNB-75; read-out: Activity; outline: as §1
NCI-H460 = experiment: Cytotoxicity against human NCI-H460 cells assessed as cell growth at 10 uM; conditions: Homo sapiens, NCI-H460; read-out: Activity; outline: as §1
SK-OV-3 = experiment: Cytotoxicity against human SKOV3 cells assessed as cell growth at 10 uM; conditions: Homo sapiens, SK-OV-3; read-out: Activity; outline: as §1
OVCAR-3 = experiment: Cytotoxicity against human OVCAR-3 cells assessed as cell growth at 10 uM; conditions: Homo sapiens, OVCAR-3; read-out: Activity; outline: as §1
HOP-62 = experiment: Cytotoxicity against human HOP62 cells assessed as cell growth at 10 uM; conditions: Homo sapiens, HOP-62; read-out: Activity; outline: as §2
OVCAR-8 = experiment: Cytotoxicity against human OVCAR8 cells assessed as cell growth at 10 uM; conditions: Homo sapiens, OVCAR-8; read-out: Activity; outline: as §1
MCF7 = experiment: Cytotoxicity against human MCF7 cells assessed as cell growth at 10 uM; conditions: Homo sapiens, MCF7; read-out: Activity; outline: as §1
T47D = experiment: Cytotoxicity against human T47D cells assessed as cell growth at 10 uM; conditions: Homo sapiens, T47D; read-out: Activity; outline: as §1
EKVX = experiment: Cytotoxicity against human EKVX cells assessed as cell growth at 10 uM; conditions: Homo sapiens, EKVX; read-out: Activity; outline: as §2
K562 = experiment: Cytotoxicity against human K562 cells assessed as cell growth at 10 uM; conditions: Homo sapiens, K562; read-out: Activity; outline: as §1
ACHN = experiment: Cytotoxicity against human ACHN cells assessed as cell growth at 10 uM; conditions: Homo sapiens, ACHN; read-out: Activity; outline: as §2
MDA-MB-468 = experiment: Cytotoxicity against human MDA-MB-468 cells assessed as cell growth at 10 uM; conditions: Homo sapiens, MDA-MB-468; read-out: Activity; outline: as §1

## Cc1ccc(Nc2nc(C)cc(-c3cccnc3)n2)c(C)c1
TK-10
  growth at 10 µM: 118%
PC-3
  growth at 10 µM: 91.7%
HT-29
  growth at 10 µM: 96.8%
HCT-116
  growth at 10 µM: 95.2%
NCI/ADR-RES
  growth at 10 µM: 85%
M14
  growth at 10 µM: 114%
MOLT-4
  growth at 10 µM: 91.4%
DU-145
  growth at 10 µM: 99.5%
HCC 2998
  growth at 10 µM: 101%
LOX IMVI
  growth at 10 µM: 102%
SK-MEL-5
  growth at 10 µM: 89.8%
SF-295
  growth at 10 µM: 98.3%
NCI-H322M
  growth at 10 µM: 100%
SK-MEL-2
  growth at 10 µM: 107%
U-251
  growth at 10 µM: 92.2%
SR
  growth at 10 µM: 94.4%
NCI-H226
  growth at 10 µM: 94.8%
NCI-H522
  growth at 10 µM: 90.6%
OVCAR-4
  growth at 10 µM: 102%
786-0
  growth at 10 µM: 93.2%
SF-268
  growth at 10 µM: 96.4%
IGROV-1
  growth at 10 µM: 90.4%
BT-549
  growth at 10 µM: 95.9%
Malme-3M
  growth at 10 µM: 107%
OVCAR-5
  growth at 10 µM: 106%
UACC-62
  growth at 10 µM: 82.4%
HCT-15
  growth at 10 µM: 99.7%
SNB-75
  growth at 10 µM: 85.3%
NCI-H460
  growth at 10 µM: 95.7%
SK-OV-3
  growth at 10 µM: 104%
OVCAR-3
  growth at 10 µM: 105%
HOP-62
  growth at 10 µM: 111%
OVCAR-8
  growth at 10 µM: 94.2%
MCF7
  growth at 10 µM: 90%
T47D
  growth at 10 µM: 87.1%
EKVX
  growth at 10 µM: 96.1%
K562
  growth at 10 µM: 85.8%
ACHN
  growth at 10 µM: 108%
MDA-MB-468
  growth at 10 µM: 72.8%

## CC(=O)Nc1cccc(-c2ccc(-c3ccnc(NC(=O)Nc4cc(C(F)(F)F)cc(C(F)(F)F)c4)n3)cn2)c1.Cl
TK-10
  growth at 10 µM: 76%
PC-3
  growth at 10 µM: 56.2%
HT-29
  growth at 10 µM: 9.2%
HCT-116
  growth at 10 µM: 50.5%
NCI/ADR-RES
  growth at 10 µM: 45.5%
M14
  growth at 10 µM: 46.5%
MOLT-4
  growth at 10 µM: 53.3%
DU-145
  growth at 10 µM: 89.2%
HCC 2998
  growth at 10 µM: 70.7%
LOX IMVI
  growth at 10 µM: 49.4%
SK-MEL-5
  growth at 10 µM: -25.5%
SF-295
  growth at 10 µM: 49%
NCI-H322M
  growth at 10 µM: 41.8%
SK-MEL-2
  growth at 10 µM: 62.1%
U-251
  growth at 10 µM: -25.4%
SR
  growth at 10 µM: 68%
NCI-H226
  growth at 10 µM: 59.8%
NCI-H522
  growth at 10 µM: 8.5%
OVCAR-4
  growth at 10 µM: 7.08%
786-0
  growth at 10 µM: 69.8%
SF-268
  growth at 10 µM: 83.6%
IGROV-1
  growth at 10 µM: 76%
BT-549
  growth at 10 µM: 47.3%
Malme-3M
  growth at 10 µM: 52.3%
OVCAR-5
  growth at 10 µM: 93.5%
UACC-62
  growth at 10 µM: 46.6%
HCT-15
  growth at 10 µM: 60.3%
SNB-75
  growth at 10 µM: 87.2%
NCI-H460
  growth at 10 µM: 34.5%
SK-OV-3
  growth at 10 µM: 83.1%
OVCAR-3
  growth at 10 µM: 67.8%
HOP-62
  growth at 10 µM: -3.2%
OVCAR-8
  growth at 10 µM: 27.9%
MCF7
  growth at 10 µM: 7.95%
T47D
  growth at 10 µM: -11.3%
EKVX
  growth at 10 µM: 69.2%
K562
  growth at 10 µM: 34.8%
ACHN
  growth at 10 µM: 60.5%
MDA-MB-468
  growth at 10 µM: -30.3%

## Cc1cc(-c2cccnc2)nc(NC(=O)c2cccc(C(F)(F)F)c2)n1
TK-10
  growth at 10 µM: 102%
PC-3
  growth at 10 µM: 99.2%
HT-29
  growth at 10 µM: 98.9%
HCT-116
  growth at 10 µM: 105%
NCI/ADR-RES
  growth at 10 µM: 91.2%
M14
  growth at 10 µM: 109%
MOLT-4
  growth at 10 µM: 96.6%
DU-145
  growth at 10 µM: 101%
HCC 2998
  growth at 10 µM: 99.3%
LOX IMVI
  growth at 10 µM: 103%
SK-MEL-5
  growth at 10 µM: 99%
SF-295
  growth at 10 µM: 101%
NCI-H322M
  growth at 10 µM: 100%
SK-MEL-2
  growth at 10 µM: 93.5%
U-251
  growth at 10 µM: 97%
SR
  growth at 10 µM: 106%
NCI-H226
  growth at 10 µM: 97.5%
NCI-H522
  growth at 10 µM: 91.9%
OVCAR-4
  growth at 10 µM: 103%
786-0
  growth at 10 µM: 95.2%
SF-268
  growth at 10 µM: 103%
IGROV-1
  growth at 10 µM: 103%
BT-549
  growth at 10 µM: 97%
Malme-3M
  growth at 10 µM: 105%
OVCAR-5
  growth at 10 µM: 95.7%
UACC-62
  growth at 10 µM: 92.3%
HCT-15
  growth at 10 µM: 98.3%
SNB-75
  growth at 10 µM: 93.5%
NCI-H460
  growth at 10 µM: 103%
SK-OV-3
  growth at 10 µM: 101%
OVCAR-3
  growth at 10 µM: 116%
HOP-62
  growth at 10 µM: 106%
OVCAR-8
  growth at 10 µM: 96.6%
MCF7
  growth at 10 µM: 91.5%
T47D
  growth at 10 µM: 95.5%
EKVX
  growth at 10 µM: 101%
K562
  growth at 10 µM: 89%
ACHN
  growth at 10 µM: 105%
MDA-MB-468
  growth at 10 µM: 96.7%
